Measured values from ChEMBL document CHEMBL1128437, “Derivatives of 17-phenyl-18,19,20-trinorprostaglandin F2 alpha isopropyl ester: potential antiglaucoma agents” (J Med Chem, 1995).

Legend:
Felis catus [1] = organism: Felis catus; test: The maximal difference in Intraocular Pressure (IOP) between treated and control eyes. The effect was tested in cats at a dose of 1.0 (ug/eye); type: functional
Outline: (§1)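 Domestic female cats, 2–3 kg, trained for IOP measurement. One eye received a topical drop (20 µL) of drug in 0.9% NaCl with 0.5% polysorbate 80; the other eye received vehicle. IOP was read by pneumatonometer under oxibuprocain local anaesthesia before dosing and at 1, 3, 6 and 23 h. The maximal treated-minus-control difference was taken. Area between curves is the treated-eye AUC minus control-eye AUC, per animal.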

Felis catus [2] = organism: Felis catus; test: The mean ocular irritation in the treated eyes. An arbitrary scale of from 0 to 3 was used, 0 indicates absence of irritation and 3 complete closure of the lids. The effect was tested in cats at a dose of 1.0 (ug/eye); type: functional
Outline: (§2)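 Ocular irritation was scored in the treated eye of trained female cats, 2–3 kg. Drug was given as one topical 20 µL drop in 0.9% NaCl with 0.5% polysorbate 80. The contralateral eye got vehicle only.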

Felis catus [3] = organism: Felis catus; test: The maximal difference in […] pupil diameter between treated and control eyes. The effect was tested in cats at a dose of 1.0 (ug/eye); type: functional
Outline: (§3)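 Trained female cats, 2–3 kg, were dosed unilaterally with one 20 µL topical drop of drug in 0.9% NaCl/0.5% polysorbate 80, with vehicle in the contralateral eye. Horizontal pupil diameter was measured with a millimetre ruler under constant 10 lux illumination before dosing and at 1, 3, 6 and 23 h. Reported as maximal treated–control difference or as area between curves, per animal.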

Felis catus [4] = organism: Felis catus; test: The mean area between curves for Intraocular Pressure (IOP) measured in treated and control eyes. The effect was tested in cats at a dose of 1.0 (ug/eye); type: functional; outline: as §1
Felis catus [5] = organism: Felis catus; test: The mean area between curves for pupil diameter between treated and control eyes. The effect was tested in cats at a dose of 1.0 (ug/eye); type: functional; outline: as §3
Oryctolagus cuniculus [6] = organism: Oryctolagus cuniculus; test: The maximal difference in conjunctival hyperemia between treated and control eyes. The effect was tested in rabbit at a dose of 0.5 (ug/eye)
Oryctolagus cuniculus [7] = organism: Oryctolagus cuniculus; test: The mean area between curves for conjunctival hyperemia between treated and control eyes. The effect was tested in rabbit at a dose of 0.5 (ug/eye)
Felis catus [8] = organism: Felis catus; test: The maximal difference in Intraocular Pressure (IOP) between treated and control eyes. The effect was tested in cats at a dose of 3.0 (ug/eye); type: functional; outline: as §1
Felis catus [9] = organism: Felis catus; test: The mean ocular irritation in the treated eyes. An arbitrary scale of from 0 to 3 was used, 0 indicates absence of irritation and 3 complete closure of the lids. The effect was tested in cats at a dose of 3.0 (ug/eye); type: functional; outline: as §2
Felis catus [10] = organism: Felis catus; test: The maximal difference in […] pupil diameter between treated and control eyes. The effect was tested in cats at a dose of 3.0 (ug/eye); type: functional; outline: as §3
Felis catus [11] = organism: Felis catus; test: The mean area between curves for Intraocular Pressure (IOP) measured in treated and control eyes. The effect was tested in cats at a dose of 3.0 (ug/eye); type: functional; outline: as §1
Felis catus [12] = organism: Felis catus; test: The mean area between curves for pupil diameter between treated and control eyes. The effect was tested in cats at a dose of 3.0 (ug/eye); type: functional; outline: as §3

Structure (SMILES)	Imax (Felis catus [1])	Irritation (Felis catus [2])	Pmax (Felis catus [3])	I ABC (Felis catus [4])	P ABC (Felis catus [5])	Hmax (Oryctolagus cuniculus [6])	H ABC (Oryctolagus cuniculus [7])	Imax (Felis catus [8])	Irritation (Felis catus [9])	Pmax (Felis catus [10])	I ABC (Felis catus [11])	P ABC (Felis catus [12])
CC(C)OC(=O)CCC/C=C\C[C@@H]1[C@@H](/C=C/[C@H](O)CCc2ccccc2)[C@H](O)C[C@@H]1O	-0.5 mmHg	0 arbitrary units	< -5.7 mm	0.3	<-50.5	<1.7	–	–	–	–	–	–
CC(C)OC(=O)CCC/C=C\C[C@@H]1[C@@H](/C=C/[C@H](O)CCc2cccc(-c3ccccc3)c2)[C@H](O)C[C@@H]1O	<-1.5 mmHg	0 arbitrary units	0.5 mm	-23.5	6.5	<0.7	<2.2	–	–	–	–	–
CC(C)OC(=O)CCC/C=C\C[C@@H]1[C@@H](/C=C/[C@@H](O)CCc2cccc(-c3ccsc3)c2)[C@H](O)C[C@@H]1O	-1.1 mmHg	0.1 arbitrary units	< -1 mm	-21	-1.7	<1.3	<2.9	–	–	–	–	–
CC(=O)c1cccc(CC[C@@H](O)/C=C/[C@@H]2[C@@H](C/C=C\CCCC(=O)OC(C)C)[C@@H](O)C[C@H]2O)c1	-4 mmHg	0.3 arbitrary units	0.6 mm	-43.3	1.2	-0.3	-0.7	<-2.6 mmHg	0.1 arbitrary units	< -0.7 mm	-23.8	-1.4
CC(C)OC(=O)CCC/C=C\C[C@@H]1[C@@H](/C=C/[C@H](O)CCc2cccc(-c3ccoc3)c2)[C@H](O)C[C@@H]1O	–	–	–	–	–	<0.5	<1.6	-3 mmHg	0 arbitrary units	-1.3 mm	-16.3	-13
CC(C)OC(=O)CCC/C=C\C[C@@H]1[C@@H](/C=C/[C@H](O)CCc2ccc(-c3cccs3)cc2)[C@H](O)C[C@@H]1O	–	–	–	–	–	0.3	0.3	-1.3 mmHg	0.2 arbitrary units	0 mm	4.2	0
CC(C)OC(=O)CCC/C=C\C[C@@H]1[C@@H](/C=C/[C@@H](O)CCc2cccc(-c3cccs3)c2)[C@H](O)C[C@@H]1O	<-3 mmHg	0.1 arbitrary units	< -1.5 mm	<-40	-9.2	<0.9	<2.6	-1.2 mmHg	0.3 arbitrary units	< -3.5 mm	-10.3	<-28
CC(C)OC(=O)CCC/C=C\C[C@@H]1[C@@H](/C=C/[C@H](O)CCc2cccc(-c3ccsc3)c2)[C@H](O)C[C@@H]1O	1.7 mmHg	0.1 arbitrary units	< -1 mm	16	<-14	-0.3	-0.8	–	–	–	–	–
CC(C)OC(=O)CCC/C=C\C[C@@H]1[C@@H](/C=C/[C@H](O)CCc2cccc(-c3ccco3)c2)[C@H](O)C[C@@H]1O	–	–	–	–	–	0.3	0.4	-1.2 mmHg	0.4 arbitrary units	-0.3 mm	-8	-5.7
CC(C)OC(=O)CCC/C=C\C[C@@H]1[C@@H](/C=C/[C@H](O)CCc2cccc(-c3cccs3)c2)[C@H](O)C[C@@H]1O	<2.2 mmHg	0.3 arbitrary units	< -1.3 mm	12.8	<-12.4	0.2	0.1	–	–	–	–	–
CC(C)OC(=O)CCC/C=C\C[C@@H]1[C@@H](/C=C/[C@H](O)CCc2ccc(-c3ccco3)cc2)[C@H](O)C[C@@H]1O	–	–	–	–	–	<0.5	<1	2.5 mmHg	0.2 arbitrary units	< -1.5 mm	-25.8	<-10.6
CC(C)OC(=O)CCC/C=C\C[C@@H]1[C@@H](/C=C/[C@@H](O)CCc2ccc(-c3ccoc3)cc2)[C@H](O)C[C@@H]1O	–	–	–	–	–	0.2	0.3	–	–	–	–	–
CC(C)OC(=O)CCC/C=C\C[C@@H]1[C@@H](/C=C/[C@H](O)CCc2ccc(-c3ccsc3)cc2)[C@H](O)C[C@@H]1O	-0.3 mmHg	0 arbitrary units	< -0.7 mm	-3.1	-1.8	-0.2	-0.1	–	–	–	–	–
Cc1cccc(CC[C@@H](O)/C=C/[C@@H]2[C@@H](C/C=C\CCCC(=O)OC(C)C)[C@@H](O)C[C@H]2O)c1	-0.3 mmHg	0.1 arbitrary units	< -1.5 mm	-1.8	<-13.3	0.2	-0.1	–	–	–	–	–
CC(C)OC(=O)CCC/C=C\C[C@@H]1[C@@H](/C=C/[C@H](O)CCc2ccc(-c3ccoc3)cc2)[C@H](O)C[C@@H]1O	–	–	–	–	–	-0.3	-0.7	–	–	–	–	–
CC(C)OC(=O)CCC/C=C\C[C@@H]1[C@@H](/C=C/[C@@H](O)CCc2cccc(-c3ccoc3)c2)[C@H](O)C[C@@H]1O	–	–	–	–	–	<0.5	1.3	-3 mmHg	0.5 arbitrary units	-1.3 mm	-24.4	<-9.3
CC(C)OC(=O)CCC/C=C\C[C@@H]1[C@@H](/C=C/[C@@H](O)CCc2cccc(-c3ccccc3)c2)[C@H](O)C[C@@H]1O	<-4 mmHg	0.1 arbitrary units	-0.3 mm	<-30	2.3	<0.9	<1.9	–	–	–	–	–
CC(C)OC(=O)CCC/C=C\C[C@@H]1[C@@H](/C=C/[C@@H](O)CCc2cccc(-c3ccco3)c2)[C@H](O)C[C@@H]1O	–	–	–	–	–	<0.3	0.3	0.8 mmHg	0.1 arbitrary units	-0.3 mm	9.8	-2.5
Cc1ccc(CC[C@@H](O)/C=C/[C@@H]2[C@@H](C/C=C\CCCC(=O)OC(C)C)[C@@H](O)C[C@H]2O)cc1	–	–	–	–	–	0.2	-0.2	-1.8 mmHg	0 arbitrary units	-0.2 mm	-10.8	-0.2
CC(=O)c1ccc(CC[C@@H](O)/C=C/[C@@H]2[C@@H](C/C=C\CCCC(=O)OC(C)C)[C@@H](O)C[C@H]2O)cc1	-1.8 mmHg	0 arbitrary units	-0.2 mm	-17.9	0.2	-0.2	-0.3	–	–	–	–	–
